Assay results: ChEMBL document CHEMBL1781896, “Prenylated derivatives of baicalein and 3,7-dihydroxyflavone: synthesis and study of their effects on tumor cell lines growth, cell cycle and apoptosis” (2011)
The source made the active and inactive calls. No cut-off for these calls is given here.

Assays:
Format in all cases: functional
MCF7 = assay: Growth inhibition of human MCF7 cells after 48 hrs by sulforhodamine B assay; details: MCF7, 48 h
How it was run: (§1)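 SRB assay in MCF-7, NCI-H460 (5.0 × 10⁴ cells/mL) and A375-C5 (7.5 × 10⁴ cells/mL) grown in RPMI-1640 with 5% FBS. Cells attached overnight, then were exposed 48 h to five serial dilutions (top 150 or 50 µM; DMSO ≤0.25%). Cells were TCA-fixed, SRB-stained and read at A492. GI₅₀ taken from dose-response curves. Mean ± SEM, ≥3 independent experiments in duplicate.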

NCI-H460 [1] = assay: Cell cycle arrest in human NCI-H460 cells assessed as decrease in cell accumulation in S phase at 6.8 uM after 48 hrs by propidium iodide staining-based flow cytometry
NCI-H460 [2] = assay: Cell cycle arrest in human NCI-H460 cells assessed as increase in cell accumulation in G1 phase at 6.8 uM after 48 hrs by propidium iodide staining-based flow cytometry
NCI-H460 [3] = assay: Induction of apoptosis in human NCI-H460 cells assessed as apoptotic cells at 6.8 uM after 48 hrs using annexin-V FITC/PI staining by flow cytometry (reference value: 8.4 to 11.2%)
NCI-H460 [4] = assay: Cell cycle arrest in human NCI-H460 cells assessed as decrease in cell accumulation in G2/M phase at 6.8 uM after 48 hrs by propidium iodide staining-based flow cytometry
[5] = Growth inhibition of human A375-C5 cells after 48 hrs by sulforhodamine B assay; details: A375-C5, 48 h; how it was run: as §1
NCI-H460 [6] = assay: Growth inhibition of human NCI-H460 cells after 48 hrs by sulforhodamine B assay; details: NCI-H460, 48 h; how it was run: as §1
NCI-H460 [7] = assay: Cell cycle arrest in human NCI-H460 cells assessed as decrease in cell accumulation in G2/M phase at 2.7 uM after 48 hrs by propidium iodide staining-based flow cytometry
NCI-H460 [8] = assay: Induction of apoptosis in human NCI-H460 cells assessed as apoptotic cells at 2.7 uM after 48 hrs using annexin-V FITC/PI staining by flow cytometry (reference value: 8.4 to 11.2%)
NCI-H460 [9] = assay: Cell cycle arrest in human NCI-H460 cells assessed as decrease in cell accumulation in S phase at 2.7 uM after 48 hrs by propidium iodide staining-based flow cytometry
NCI-H460 [10] = assay: Cell cycle arrest in human NCI-H460 cells assessed as increase in cell accumulation in G1 phase at 2.7 uM after 48 hrs by propidium iodide staining-based flow cytometry
NCI-H460 [11] = assay: Cell cycle arrest in human NCI-H460 cells assessed as decrease in cell accumulation in G2/M phase at 4.1 uM after 48 hrs by propidium iodide staining-based flow cytometry
NCI-H460 [12] = assay: Induction of apoptosis in human NCI-H460 cells assessed as apoptotic cells at 4.1 uM after 48 hrs using annexin-V FITC/PI staining by flow cytometry (reference value: 8.4 to 11.2%)
NCI-H460 [13] = assay: Cell cycle arrest in human NCI-H460 cells assessed as increase in cell accumulation in G1 phase at 4.1 uM after 48 hrs by propidium iodide staining-based flow cytometry
NCI-H460 [14] = assay: Cell cycle arrest in human NCI-H460 cells assessed as decrease in cell accumulation in S phase at 4.1 uM after 48 hrs by propidium iodide staining-based flow cytometry
NCI-H460 [15] = assay: Cell cycle arrest in human NCI-H460 cells assessed as decrease in cell accumulation in S phase at 12.6 uM after 48 hrs by propidium iodide staining-based flow cytometry
NCI-H460 [16] = assay: Cell cycle arrest in human NCI-H460 cells assessed as decrease in cell accumulation in G2/M phase at 12.6 uM after 48 hrs by propidium iodide staining-based flow cytometry
NCI-H460 [17] = assay: Cell cycle arrest in human NCI-H460 cells assessed as increase in cell accumulation in G1 phase at 12.6 uM after 48 hrs by propidium iodide staining-based flow cytometry
NCI-H460 [18] = assay: Induction of apoptosis in human NCI-H460 cells assessed as apoptotic cells at 12.6 uM after 48 hrs using annexin-V FITC/PI staining by flow cytometry (reference value: 8.4 to 11.2%)
NCI-H460 [19] = assay: Cell cycle arrest in human NCI-H460 cells assessed as decrease in cell accumulation in S phase at 4.9 uM after 48 hrs by propidium iodide staining-based flow cytometry
NCI-H460 [20] = assay: Cell cycle arrest in human NCI-H460 cells assessed as decrease in cell accumulation in G2/M phase at 4.9 uM after 48 hrs by propidium iodide staining-based flow cytometry
NCI-H460 [21] = assay: Induction of apoptosis in human NCI-H460 cells assessed as apoptotic cells at 4.9 uM after 48 hrs using annexin-V FITC/PI staining by flow cytometry (reference value: 8.4 to 11.2%)
NCI-H460 [22] = assay: Cell cycle arrest in human NCI-H460 cells assessed as increase in cell accumulation in G1 phase at 4.9 uM after 48 hrs by propidium iodide staining-based flow cytometry
NCI-H460 [23] = assay: Cell cycle arrest in human NCI-H460 cells assessed as decrease in cell accumulation in G2/M phase at 3.9 uM after 48 hrs by propidium iodide staining-based flow cytometry
NCI-H460 [24] = assay: Induction of apoptosis in human NCI-H460 cells assessed as apoptotic cells at 3.9 uM after 48 hrs using annexin-V FITC/PI staining by flow cytometry (reference value: 8.4 to 11.2%)
NCI-H460 [25] = assay: Cell cycle arrest in human NCI-H460 cells assessed as decrease in cell accumulation in S phase at 3.9 uM after 48 hrs by propidium iodide staining-based flow cytometry
NCI-H460 [26] = assay: Cell cycle arrest in human NCI-H460 cells assessed as increase in cell accumulation in G1 phase at 3.9 uM after 48 hrs by propidium iodide staining-based flow cytometry

Row | Compound | GI50 (MCF7) [µM] | GI50 (NCI-H460 [6]) [µM] | GI50 [5] [µM] | further results
1 | CC1(C)CCc2c(ccc3c(=O)c(O)c(-c4ccccc4)oc23)O1 | 3.7 | 2.7 | 2.3 | Activity (NCI-H460 [7]): Active; Activity (NCI-H460 [8]): 13.1%; Activity (NCI-H460 [9]): Active; Activity (NCI-H460 [10]): Active
2 | CC(C)=CCC/C(C)=C/COc1cc2oc(-c3ccccc3)cc(=O)c2c(O)c1O | 4.4 | 4.1 | 5.3 | Activity (NCI-H460 [11]): Active; Activity (NCI-H460 [12]): 18.8%; Activity (NCI-H460 [13]): >10%; Activity (NCI-H460 [14]): Active
3 | CC(C)=CCOc1ccc2c(=O)c(OCC=C(C)C)c(-c3ccccc3)oc2c1 | 63.3 | 51.9 | 59 | 
4 | CC(C)=CCOc1ccc2c(=O)c(O)c(-c3ccccc3)oc2c1 | 14 | 12.6 | 30.3 | Activity (NCI-H460 [15]): Active; Activity (NCI-H460 [16]): Active; Activity (NCI-H460 [17]): Active; Activity (NCI-H460 [18]): 11.9%
5 | CC1(C)CCc2c(c(O)c(O)c3c(=O)cc(-c4ccccc4)oc23)O1 | 21 | 17.7 | 27.4 | 
6 | CC(C)=CCOc1c(OCC=C(C)C)c(O)c2c(=O)cc(-c3ccccc3)oc2c1CC=C(C)C | > 150 | > 150 | > 150 | 
7 | CC1Oc2c(O)c(O)c3c(=O)cc(-c4ccccc4)oc3c2C1(C)C (configuration not stated) | 43.7 | 40.6 | 47.7 | 
8 | CC1Oc2ccc3c(=O)c(O)c(-c4ccccc4)oc3c2C1(C)C (configuration not stated) | 4.5 | 3.9 | 7.6 | Activity (NCI-H460 [23]): Active; Activity (NCI-H460 [24]): 9.5%; Activity (NCI-H460 [25]): Active; Activity (NCI-H460 [26]): Active
9 | CC(C)=CCOc1cc2oc(-c3ccccc3)cc(=O)c2c(O)c1OCC=C(C)C | > 150 | > 150 | > 150 | 

Second part, led by results:

Row | GI50 (MCF7) [µM] | GI50 (NCI-H460 [6]) [µM] | Compound | GI50 [5] [µM] | further results
10 | 9.1 | 6.8 | CC(C)=CCOc1cc2oc(-c3ccccc3)cc(=O)c2c(O)c1O | 9.2 | Activity (NCI-H460 [1]): Active; Activity (NCI-H460 [2]): >10%; Activity (NCI-H460 [3]): 9.1%; Activity (NCI-H460 [4]): Active
11 | 17.4 | 15.4 | O=c1c(O)c(-c2ccccc2)oc2cc(O)ccc12 [3,7-DIHYDROXYFLAVONE] | 23 | 
12 | 66.5 | 55 | CC(C)=CCC/C(C)=C/COc1ccc2c(=O)c(OC/C=C(\C)CCC=C(C)C)c(-c3ccccc3)oc2c1 | 58.5 | 
13 | > 150 | > 150 | CC(C)=CCC/C(C)=C/COc1c(OC/C=C(\C)CCC=C(C)C)c(O)c2c(=O)cc(-c3ccccc3)oc2c1C/C=C(\C)CCC=C(C)C | > 150 | 
14 | 6.4 | 4.9 | CC(C)=CCC/C(C)=C/COc1ccc2c(=O)c(O)c(-c3ccccc3)oc2c1 | 7.2 | Activity (NCI-H460 [19]): Active; Activity (NCI-H460 [20]): Active; Activity (NCI-H460 [21]): 12%; Activity (NCI-H460 [22]): Active
15 | > 150 | > 150 | CC(C)=CCC/C(C)=C/COc1cc2oc(-c3ccccc3)cc(=O)c2c(O)c1OC/C=C(\C)CCC=C(C)C | > 150 | 
16 | 32.8 | 26.7 | O=c1cc(-c2ccccc2)oc2cc(O)c(O)c(O)c12 [BAICALEIN] | 7.7 | 
